Source: BindingDB's records for doi:10.1021/jm00080a008 (Merck Sharp and Dohme Research Laboratories, 1992)

Columns and labels:
[1] = molecular target: T1, Myeloperoxidase (Homo sapiens, UniProt P05164); assay: (§1) Compound was tested for the induction of nonspecific myeloperoxidase (MPO) release
T1 sequence (P05164 whole entry): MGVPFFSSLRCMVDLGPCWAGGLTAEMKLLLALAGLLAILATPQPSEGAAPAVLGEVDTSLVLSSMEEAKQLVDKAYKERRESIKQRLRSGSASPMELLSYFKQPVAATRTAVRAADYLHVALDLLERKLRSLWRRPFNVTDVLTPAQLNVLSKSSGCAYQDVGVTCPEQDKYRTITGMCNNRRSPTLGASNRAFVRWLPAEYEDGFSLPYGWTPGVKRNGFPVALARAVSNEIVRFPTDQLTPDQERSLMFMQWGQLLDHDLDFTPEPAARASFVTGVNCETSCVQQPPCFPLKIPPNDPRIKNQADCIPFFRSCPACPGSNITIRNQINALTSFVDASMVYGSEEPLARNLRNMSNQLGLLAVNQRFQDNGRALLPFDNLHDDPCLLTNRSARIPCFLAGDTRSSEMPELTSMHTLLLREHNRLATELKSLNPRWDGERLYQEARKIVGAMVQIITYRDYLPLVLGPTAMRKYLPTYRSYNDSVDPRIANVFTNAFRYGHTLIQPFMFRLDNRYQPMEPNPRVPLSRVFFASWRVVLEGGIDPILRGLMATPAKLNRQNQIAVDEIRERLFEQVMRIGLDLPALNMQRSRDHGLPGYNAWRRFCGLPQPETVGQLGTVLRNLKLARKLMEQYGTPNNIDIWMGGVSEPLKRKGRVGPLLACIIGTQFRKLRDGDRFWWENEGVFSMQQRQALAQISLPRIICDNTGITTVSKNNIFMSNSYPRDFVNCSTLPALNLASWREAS
How it was run: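 Freshly isolated human PMN (Ficoll-Hypaque, erythrocytes lysed with NH4Cl/EDTA/KHCO3), 4×10^5/mL in HBSS. Preincubated with compound or 1% aqueous DMSO 20 min at 37 °C, then cytochalasin B (5 μg/mL final) 5 min. Stimulated 5 min at 37 °C with C5a or fMLF, or no stimulus for nonspecific release. MPO read with dimethoxybenzidine/H2O2 at pH 6.0, azide-quenched at 2 min, A450. Duplicate or triplicate.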

[2] = molecular target: T1, Myeloperoxidase; assay: ChEBML_223053; experimental: as §1

EC50 [1] [µM] | EC50 [2] [µM] | Compound
< 3 |  | Cc1cc(N)c2cc(NC(=O)/C=C/c3ccccc3Cl)ccc2n1 [MLS000737665]
 | < 3 | Cc1cc(N)c2cc(NC(=O)Nc3ccc4nc(C)cc(N)c4c3)ccc2n1 [Aminoquinuride]
